We go through two compounds from ChEMBL document CHEMBL1132476, “Design and synthesis of novel alpha(1)(a) adrenoceptor-selective antagonists. 1. Structure-activity relationship in dihydropyrimidinones” (J Med Chem, 1999).

Molecules are shown by their SMILES.

The species named for data set [1] is Canis familiaris. Description: Potency to inhibit phenylephrine stimulated intraurethral pressure in dog. The data set is classed as functional, Canis lupus familiaris, Urethra. The gist of the method: (§1)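 Male mongrel dogs (9–14 kg), pentobarbital-anesthetized (35 mg/kg iv plus 4–5 mg/kg/h infusion), ventilated, with femoral catheters. Control iv bolus phenylephrine dose–response curves for intraurethral and diastolic pressure, repeated after successive iv antagonist doses (30, 100, 300). Kb by Arunlakshana–Schild analysis.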

For data set [2], the species on record is Rattus norvegicus. Description: (§2) Duration of action in rat. It counts as functional. In outline: (§3)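 Anesthetized (urethane) male Sprague-Dawley rats (300–400 g), kept at 37 °C rectal temperature. Anterior prostate attached to a force transducer at 2 g resting tension. Pretreatment: atropine and propranolol (1 mg/kg each). Contractions were evoked by agonist (phenylephrine 10 μg/kg or (R)-A-61603 30 ng/kg), given 5 min after antagonist and then every 30 min for up to 4 h.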

For data set [3], the species on record is Rattus norvegicus. The experiment in a line: Antagonistic activity against norepinephrine induced contractions in rat aorta. The data set is classed as functional.
For data set [4], the species on record is Canis familiaris. The experiment in a line: Potency to inhibi phenylephrine stimulated diastolic blood pressure in dog. It counts as functional, Canis lupus familiaris, Artery. In outline:
as §1

The species named for data set [5] is Rattus norvegicus. The experiment in a line: Dose required to produce 50% inhibition of phenylephrine induced contractile response in situ rat prostate. The data set is classed as functional, Prostate gland. The gist of the method: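 Male Sprague-Dawley rats (300–400 g), urethane-anesthetized, held at 37 °C rectal, pretreated with atropine and propranolol (1 mg/kg each). Anterior prostate on a force transducer at 2 g resting tension; phenylephrine challenge 10 μg/kg. For AD50, rising noncumulative antagonist doses were given every 20 min, with agonist 5 min after each. For duration, agonist was given 5 min after antagonist, then every 30 min for up to 4 h.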

The species entered for data set [6] is Rattus norvegicus. The experiment in a line: Dose required to produce 50% inhibition of phenylephrine induced diastolic blood pressure in rat. The data set is classed as functional, Artery.
Data set [7] is filed under the species Canis familiaris. Description: Potency to inhibit phenylephrine stimulated diastolic blood pressure in dog. It counts as functional, Canis lupus familiaris, Artery. The gist of the method:
as §1

The target in data set [8] is T1, Adrenergic receptor alpha-1 (Rattus norvegicus, UniProt P15823+P23944+P43140).
T1 sequence (P15823 whole entry): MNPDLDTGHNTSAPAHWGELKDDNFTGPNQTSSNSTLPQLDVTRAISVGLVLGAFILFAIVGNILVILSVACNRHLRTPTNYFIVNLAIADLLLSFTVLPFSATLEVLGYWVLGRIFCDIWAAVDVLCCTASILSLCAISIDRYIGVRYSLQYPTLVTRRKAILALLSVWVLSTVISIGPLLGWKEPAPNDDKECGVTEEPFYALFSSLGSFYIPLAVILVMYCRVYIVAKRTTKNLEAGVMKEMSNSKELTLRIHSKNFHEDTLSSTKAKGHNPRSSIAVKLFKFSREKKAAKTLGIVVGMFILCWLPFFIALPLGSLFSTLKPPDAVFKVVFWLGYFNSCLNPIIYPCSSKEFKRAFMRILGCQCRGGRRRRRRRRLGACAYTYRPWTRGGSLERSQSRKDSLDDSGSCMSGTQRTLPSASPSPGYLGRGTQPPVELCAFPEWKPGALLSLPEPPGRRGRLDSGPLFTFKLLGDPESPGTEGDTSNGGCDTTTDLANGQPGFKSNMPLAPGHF
T1 sequence (P23944 whole entry): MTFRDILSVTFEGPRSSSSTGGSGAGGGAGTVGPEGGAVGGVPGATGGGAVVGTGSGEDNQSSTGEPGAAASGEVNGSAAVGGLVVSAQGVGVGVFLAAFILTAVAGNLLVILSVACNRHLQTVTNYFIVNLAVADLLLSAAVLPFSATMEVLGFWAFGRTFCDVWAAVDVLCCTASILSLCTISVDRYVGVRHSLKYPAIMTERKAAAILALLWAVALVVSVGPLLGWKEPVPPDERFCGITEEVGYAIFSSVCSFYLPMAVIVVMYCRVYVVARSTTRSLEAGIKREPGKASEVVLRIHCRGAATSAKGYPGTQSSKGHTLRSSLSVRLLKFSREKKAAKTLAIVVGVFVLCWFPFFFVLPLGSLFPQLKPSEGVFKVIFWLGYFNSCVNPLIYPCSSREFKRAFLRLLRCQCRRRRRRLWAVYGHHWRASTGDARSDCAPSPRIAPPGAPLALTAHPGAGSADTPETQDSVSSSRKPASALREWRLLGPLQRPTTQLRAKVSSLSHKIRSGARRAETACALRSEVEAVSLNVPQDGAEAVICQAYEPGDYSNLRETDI
T1 sequence (P43140 whole entry): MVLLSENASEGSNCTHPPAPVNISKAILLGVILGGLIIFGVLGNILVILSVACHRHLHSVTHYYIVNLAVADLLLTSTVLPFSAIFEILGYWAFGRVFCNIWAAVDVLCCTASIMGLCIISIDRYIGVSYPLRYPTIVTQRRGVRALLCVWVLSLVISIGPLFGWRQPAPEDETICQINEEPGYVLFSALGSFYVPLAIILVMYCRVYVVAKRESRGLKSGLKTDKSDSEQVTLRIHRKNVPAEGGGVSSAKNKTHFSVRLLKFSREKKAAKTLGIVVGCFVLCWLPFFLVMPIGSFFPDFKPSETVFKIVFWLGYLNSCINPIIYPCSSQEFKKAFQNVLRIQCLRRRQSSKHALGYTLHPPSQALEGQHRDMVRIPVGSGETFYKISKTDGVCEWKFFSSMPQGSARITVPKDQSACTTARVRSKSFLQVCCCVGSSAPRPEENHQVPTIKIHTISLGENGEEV
Description: In vitro binding affinity against Alpha-1A adrenergic receptor in isolated prostate tissue of rat. It counts as tissue-based, Prostate gland.

Data set [9] is filed under the species Homo sapiens. The experiment in a line: Antagonism against phenylephrine induced contractions in isolated prostate tissue of human. It counts as functional. The note with it: Prostate gland.
The target in data set [10] is Adrenergic receptor alpha-1 (Rattus norvegicus) (UniProt P15823+P23944+P43140). The experiment in a line: Antagonistic activity against Alpha-1 adrenergic receptor in rat prostate tissue using A61603 as agonist. The data set is classed as functional, tissue-based. The note with it: Prostate gland.
The species named for data set [11] is Canis familiaris. Description: Antagonism against phenylephrine induced contractions in isolated prostate tissue of dog. The data set is classed as functional, Canis lupus familiaris, Prostate gland. In outline:
(§4)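 Isolated prostate strips (rat or dog) contracted with phenylephrine as agonist. Antagonist potency is expressed as Kb, derived from the shift in the agonist response by a previously published method.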

For data set [12], the species on record is Rattus norvegicus. Description: Antagonism against phenylephrine induced contractions in isolated prostate tissue of rat. The data set is classed as functional, Prostate gland. The gist of the method:
as §4

Data set [13] is filed under the species Rattus norvegicus. The description is as §2. The note with it: in vivo. It counts as ADME, organism-based. The gist of the method: as §3
The species entered for data set [14] is Rattus norvegicus. Description: Antagonistic activity against norepinephrine induced contractions in rat vas deferens. It counts as functional.

In general, Ki refers to a measure of affinity in units of concentration, obtained from inhibition or displacement. A high value points to lower affinity.

For the compound `COc1cc2nc(N3CCN(C(=O)C4CCCO4)CC3)nc(N)c2cc1OC` (stereo not drawn) [TERAZOSIN], the results for the Kb in data set [1], in data set [3] and in data set [4] were 16.4 µg/kg, 19 nM and 15.7 µg/kg, respectively. In addition, in [2], the Duration of action was >4 h. Further, the AD50 stood at 0.052 mg/kg in data set [5] and 0.065 mg/kg in [6].

In the case of `CCC1=C(C(N)=O)C(c2ccc(F)c(F)c2)N(C(=O)NCCCN2CCC(C(=O)OC)(c3ccccc3)CC2)C(=O)N1` (stereo not drawn), the Kb in [7] is 187 µg/kg; in [1], 4.2 µg/kg; in data set [3], > 1000 nM; in data set [9], 0.39 nM; in [10], 0.3 nM; in data set [11] it was 3.7 nM. For the same compound, the Kb in [12] came out at 1 nM; in data set [14], 2.5 nM. The compound also had an inhibitory constant (Ki) in [8] of 0.27 nM. For the same compound, in data set [13], the Duration of action was > 4 h. The AD50 was 0.02 mg/kg in data set [5] and >3 mg/kg in [6].
